Compound in series [1]: C/C(=C\CC[C@H](C)C(=O)O)[C@H]1CC[C@H](C(=O)O)CC1
In words: Inhibition of human DNA polymerase lambda at 40 uM using nucleotide as substrate. The method, boiled down:
(§1)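 Kinetics on full-length human pol λ at 0, 20, 40 and 60 μM compound, varying either the template-primer poly(dA)/oligo(dT)12-18 or the nucleotide substrate dTTP. Km and Vmax (pmol/h) came from Lineweaver-Burk plots and Ki from Dixon plots.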

Compound in series [2]: C/C(=C\CC[C@H](C)C(=O)O)[C@H]1CC[C@H](C(=O)O)CC1
In words: Inhibition of human DNA polymerase lambda at 40 uM using template primer as as substrate. The method, boiled down:
as §1

Compound in series [3]: C/C(=C\CC[C@H](C)C(=O)O)[C@H]1CC[C@H](C(=O)O)CC1
In words: Inhibition of human DNA polymerase lambda at 20 uM using nucleotide as substrate. The method, boiled down:
as §1

Compound in series [4]: C/C(=C\CC[C@H](C)C(=O)O)[C@H]1CC[C@H](C(=O)O)CC1
Put plainly: Inhibition of human DNA polymerase lambda at 60 uM using template primer as as substrate. Summed up: as §1

Compound in series [5]: C/C(=C\CC[C@H](C)C(=O)O)[C@H]1CC[C@H](C(=O)O)CC1
Put plainly: Inhibition of human DNA polymerase lambda at 60 uM using nucleotide as substrate. Summed up:
as §1

Compound in series [6]: C/C(=C\CC[C@H](C)C(=O)O)[C@H]1CC[C@H](C(=O)O)CC1
Put plainly: Inhibition of human DNA polymerase lambda at 20 uM using template primer as substrate. Summed up:
as §1

B1: DNA polymerase lambda (Homo sapiens), Q9UGP5 (protein)
chain: MDPRGILKAFPKRQKIHADASSKVLAKIPRREEGEEAEEWLSSLRAHVVRTGIGRARAELFEKQIVQHGGQLCPAQGPGVTHIVVDEGMDYERALRLLRLPQLPPGAQLVKSAWLSLCLQERRLVDVAGFSIFIPSRYLDHPQPSKAEQDASIPPGTHEALLQTALSPPPPPTRPVSPPQKAKEAPNTQAQPISDDEASDGEETQVSAADLEALISGHYPTSLEGDCEPSPAPAVLDKWVCAQPSSQKATNHNLHITEKLEVLAKAYSVQGDKWRALGYAKAINALKSFHKPVTSYQEACSIPGIGKRMAEKIIEILESGHLRKLDHISESVPVLELFSNIWGAGTKTAQMWYQQGFRSLEDIRSQASLTTQQAIGLKHYSDFLERMPREEATEIEQTVQKAAQAFNSGLLCVACGSYRRGKATCGDVDVLITHPDGRSHRGIFSRLLDSLRQEGFLTDDLVSQEENGQQQKYLGVCRLPGPGRRHRRLDIIVVPYSEFACALLYFTGSAHFNRSMRALAKTKGMSLSEHALSTAVVRNTHGCKVGPGRVLPTPTEKDVFRLLGLPYREPAERDW
Turning to B1, the Vmax came out at 32.3 pmol/h in series [1]; 48.8 pmol/h in series [2]; 40 pmol/h in series [3]; 40.8 pmol/h in series [4]; 27 pmol/h in series [5]; 62.5 pmol/h in series [6].

What is called Vmax is the rate approached at saturating substrate.

Values taken from ChEMBL document CHEMBL1157184, “Hymenoic acid, a novel specific inhibitor of human DNA polymerase lambda from a fungus of Hymenochaetaceae sp” (Bioorg Med Chem, 2008).
